In ChEMBL document CHEMBL6127150, “Discovery of PARP1-Sparing Inhibitors for Protein ADP-Ribosylation” (ACS Med Chem Lett, 2024):
The source made the active and inactive calls. The calls are words filed in the database; no cut-off is given here.

How the values were obtained:
[1] = target: T1, Poly [ADP-ribose] polymerase tankyrase-1 (Homo sapiens) (UniProt O95271); assay: Inhibition of human PARP5a catalytic domain expressed in bacterial expression system assessed as reduction in enzyme mediated autoPARylation at 100 uM using NAD+ as substrate measured after 2 hrs by immunoblot analysis
T1 sequence (whole entry): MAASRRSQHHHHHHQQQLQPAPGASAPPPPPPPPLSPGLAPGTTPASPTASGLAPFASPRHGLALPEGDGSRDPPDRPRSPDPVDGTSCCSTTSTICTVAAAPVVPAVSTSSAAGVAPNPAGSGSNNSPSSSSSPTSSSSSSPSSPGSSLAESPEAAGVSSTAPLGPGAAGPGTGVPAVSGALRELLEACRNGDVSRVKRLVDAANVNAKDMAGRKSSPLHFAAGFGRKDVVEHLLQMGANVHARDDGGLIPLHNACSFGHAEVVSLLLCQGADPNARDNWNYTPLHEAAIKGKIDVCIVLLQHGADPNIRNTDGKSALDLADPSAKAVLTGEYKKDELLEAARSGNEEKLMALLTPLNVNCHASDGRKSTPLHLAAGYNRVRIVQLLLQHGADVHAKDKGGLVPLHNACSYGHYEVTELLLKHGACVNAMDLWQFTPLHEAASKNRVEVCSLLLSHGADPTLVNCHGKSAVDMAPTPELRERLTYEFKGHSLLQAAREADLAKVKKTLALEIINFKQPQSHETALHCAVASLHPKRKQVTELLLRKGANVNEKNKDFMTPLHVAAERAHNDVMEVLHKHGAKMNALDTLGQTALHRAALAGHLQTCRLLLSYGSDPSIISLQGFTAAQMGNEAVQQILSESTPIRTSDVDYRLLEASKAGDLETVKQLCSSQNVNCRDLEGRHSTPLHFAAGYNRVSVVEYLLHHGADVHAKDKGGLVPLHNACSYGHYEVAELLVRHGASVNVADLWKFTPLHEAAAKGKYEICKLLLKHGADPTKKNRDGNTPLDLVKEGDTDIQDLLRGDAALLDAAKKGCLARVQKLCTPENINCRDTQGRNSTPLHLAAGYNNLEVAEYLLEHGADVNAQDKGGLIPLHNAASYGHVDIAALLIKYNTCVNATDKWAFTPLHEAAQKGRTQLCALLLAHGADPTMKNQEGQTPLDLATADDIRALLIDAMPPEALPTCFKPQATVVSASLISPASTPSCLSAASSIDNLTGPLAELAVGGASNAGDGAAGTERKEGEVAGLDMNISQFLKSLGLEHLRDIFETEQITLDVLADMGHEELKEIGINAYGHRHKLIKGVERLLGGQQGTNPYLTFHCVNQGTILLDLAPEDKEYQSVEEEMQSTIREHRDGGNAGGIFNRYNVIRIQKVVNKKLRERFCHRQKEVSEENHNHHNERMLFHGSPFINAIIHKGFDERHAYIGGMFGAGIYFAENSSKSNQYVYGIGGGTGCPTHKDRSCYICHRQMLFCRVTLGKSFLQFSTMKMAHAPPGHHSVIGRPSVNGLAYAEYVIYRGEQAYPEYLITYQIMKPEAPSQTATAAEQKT
How it was run: (§1)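 Catalytic domains of human PARP5a (PARylation) and PARP10 (MARylation), bacterially expressed and purified, were auto-ADP-ribosylated with NAD⁺ without or with 100 μM compound. Detection was by immunoblot using the AF1521 macrodomain pan-ADPr binding reagent, with anti-His₆ loading control. Densitometry was normalized to the loading control.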

[2] = target: Poly [ADP-ribose] polymerase 1 (Homo sapiens) (UniProt P09874); assay: Inhibition of human full-length PARP1 expressed in bacterial expression system assessed as reduction in enzyme mediated autoPARylation at 100 uM using NAD+ as substrate preincubated for 30 mins followed by substrate addition and measured after 2 hrs by immunoblot analysis; conditions: time 2.5 hrs
Sequence of Poly [ADP-ribose] polymerase 1 (Homo sapiens) (P09874 whole entry): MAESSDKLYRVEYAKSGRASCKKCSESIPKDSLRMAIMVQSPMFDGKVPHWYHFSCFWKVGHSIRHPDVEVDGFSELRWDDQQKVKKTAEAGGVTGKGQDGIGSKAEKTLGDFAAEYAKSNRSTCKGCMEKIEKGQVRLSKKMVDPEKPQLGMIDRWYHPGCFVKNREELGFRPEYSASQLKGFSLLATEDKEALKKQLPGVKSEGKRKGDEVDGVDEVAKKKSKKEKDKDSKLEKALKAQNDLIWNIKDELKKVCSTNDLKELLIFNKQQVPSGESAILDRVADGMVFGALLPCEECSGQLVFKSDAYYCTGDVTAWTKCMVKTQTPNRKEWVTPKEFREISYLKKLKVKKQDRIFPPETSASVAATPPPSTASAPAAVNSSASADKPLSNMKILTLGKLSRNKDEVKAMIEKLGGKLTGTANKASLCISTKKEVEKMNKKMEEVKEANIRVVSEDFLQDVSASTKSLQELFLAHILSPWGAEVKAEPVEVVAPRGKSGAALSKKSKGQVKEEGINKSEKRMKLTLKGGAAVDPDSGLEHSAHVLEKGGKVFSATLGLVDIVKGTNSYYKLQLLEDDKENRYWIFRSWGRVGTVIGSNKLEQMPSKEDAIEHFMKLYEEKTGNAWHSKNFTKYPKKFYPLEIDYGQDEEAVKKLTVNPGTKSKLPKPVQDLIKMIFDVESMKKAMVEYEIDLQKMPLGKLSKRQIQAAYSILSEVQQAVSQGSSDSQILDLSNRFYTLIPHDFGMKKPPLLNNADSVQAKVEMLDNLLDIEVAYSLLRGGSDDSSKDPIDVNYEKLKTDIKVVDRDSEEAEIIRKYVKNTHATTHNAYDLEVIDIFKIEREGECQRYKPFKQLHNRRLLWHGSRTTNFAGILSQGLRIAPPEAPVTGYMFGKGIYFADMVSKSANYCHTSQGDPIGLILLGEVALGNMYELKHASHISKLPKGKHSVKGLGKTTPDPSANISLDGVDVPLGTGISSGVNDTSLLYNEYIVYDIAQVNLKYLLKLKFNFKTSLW
How it was run: (§2)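 Full-length human PARP1 or PARP2, expressed recombinantly in and purified from bacteria, auto-PARylated without or with 100 μM compound. Read-out was immunoblot with an anti-PAR antibody. Loading control was anti-His₆ for PARP1 and anti-PARP2 antibody for PARP2. Signal was quantified by densitometry normalized to the loading control, with significance testing.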

[3] = target: T2, Protein mono-ADP-ribosyltransferase PARP10 (Homo sapiens, UniProt Q53GL7); assay: Inhibition of human PARP10 catalytic domain expressed in bacterial expression system assessed as reduction in enzyme mediated autoPARylation using NAD+ as substrate measured after 2 hrs by immunoblot analysis
T2 sequence (Q53GL7 whole entry): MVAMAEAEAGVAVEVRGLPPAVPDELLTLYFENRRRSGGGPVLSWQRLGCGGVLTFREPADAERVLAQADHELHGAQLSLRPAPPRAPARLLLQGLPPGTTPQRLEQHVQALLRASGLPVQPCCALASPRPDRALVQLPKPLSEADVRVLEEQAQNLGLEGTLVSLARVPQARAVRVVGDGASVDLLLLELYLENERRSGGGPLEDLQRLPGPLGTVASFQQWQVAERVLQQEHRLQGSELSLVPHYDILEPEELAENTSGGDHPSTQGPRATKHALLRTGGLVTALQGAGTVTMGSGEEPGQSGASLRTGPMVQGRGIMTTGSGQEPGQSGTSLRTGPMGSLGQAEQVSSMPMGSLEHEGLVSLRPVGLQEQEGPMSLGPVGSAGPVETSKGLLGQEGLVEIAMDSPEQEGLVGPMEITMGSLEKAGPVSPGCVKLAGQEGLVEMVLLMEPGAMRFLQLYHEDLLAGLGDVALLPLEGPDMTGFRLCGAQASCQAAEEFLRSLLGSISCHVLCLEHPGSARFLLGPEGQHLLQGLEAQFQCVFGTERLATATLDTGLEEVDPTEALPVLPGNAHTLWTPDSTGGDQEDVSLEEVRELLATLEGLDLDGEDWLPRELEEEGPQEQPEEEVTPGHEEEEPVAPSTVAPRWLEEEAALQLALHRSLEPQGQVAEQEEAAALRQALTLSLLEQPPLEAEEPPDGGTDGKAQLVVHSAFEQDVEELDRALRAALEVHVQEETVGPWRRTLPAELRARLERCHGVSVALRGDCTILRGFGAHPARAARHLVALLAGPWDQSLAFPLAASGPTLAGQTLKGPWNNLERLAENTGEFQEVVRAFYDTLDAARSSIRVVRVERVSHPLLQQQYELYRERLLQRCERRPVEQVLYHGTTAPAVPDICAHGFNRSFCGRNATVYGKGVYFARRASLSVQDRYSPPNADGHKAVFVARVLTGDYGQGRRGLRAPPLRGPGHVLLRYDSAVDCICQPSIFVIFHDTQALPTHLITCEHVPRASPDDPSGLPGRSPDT

[4] = test system: HAP1; assay: Inhibition of PARP in human HAP1 PARP1-KO cell lysates assessed as reduction in protein ADP-ribosylation at 100 uM using NAD+ as substrate measured after 2 hrs by immunoblot analysis; format: subcellular
How it was run: (§3)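 HAP1 or HAP1/PARP1-KO cell lysates were ADP-ribosylated without or with 100 μM compound. Protein ADP-ribosylation was detected by immunoblot with the AF1521 macrodomain pan-ADPr binding reagent, with anti-GAPDH as loading control. Densitometric signal was normalized to loading control and tested for significance.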

[5] = target: T3, Poly [ADP-ribose] polymerase 2 (Homo sapiens, UniProt Q9UGN5); assay: Inhibition of human full-length PARP2 expressed in bacterial expression system assessed as reduction in enzyme mediated autoPARylation at 100 uM using NAD+ as substrate preincubated for 30 mins followed by substrate addition and measured after 2 hrs by immunoblot analysis; conditions: time 2.5 hrs; how it was run: as §2
T3 sequence (Q9UGN5 whole entry): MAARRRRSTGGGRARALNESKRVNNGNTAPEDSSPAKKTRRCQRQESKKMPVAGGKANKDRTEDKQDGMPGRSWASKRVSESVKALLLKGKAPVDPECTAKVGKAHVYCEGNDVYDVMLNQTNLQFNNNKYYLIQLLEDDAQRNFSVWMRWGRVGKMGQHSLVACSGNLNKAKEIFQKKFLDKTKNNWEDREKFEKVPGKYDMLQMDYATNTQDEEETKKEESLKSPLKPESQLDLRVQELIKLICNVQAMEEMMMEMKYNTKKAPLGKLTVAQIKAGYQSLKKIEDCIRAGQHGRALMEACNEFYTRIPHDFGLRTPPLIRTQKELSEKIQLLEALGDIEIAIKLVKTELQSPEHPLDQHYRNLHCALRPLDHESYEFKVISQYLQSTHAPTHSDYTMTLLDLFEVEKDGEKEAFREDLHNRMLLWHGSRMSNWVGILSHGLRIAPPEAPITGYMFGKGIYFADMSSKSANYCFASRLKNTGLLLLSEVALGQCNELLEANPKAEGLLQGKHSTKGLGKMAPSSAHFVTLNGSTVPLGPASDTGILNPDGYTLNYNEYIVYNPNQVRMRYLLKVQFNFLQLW

[6] = target: T3, Poly [ADP-ribose] polymerase 2; assay: Inhibition of human full-length PARP2 expressed in bacterial expression system assessed as reduction in enzyme mediated autoPARylation using NAD+ as substrate preincubated for 30 mins followed by substrate addition and measured after 2 hrs by immunoblot analysis
[7] = target: T4, Protein mono-ADP-ribosyltransferase PARP10 (Homo sapiens) (UniProt Q53GL7); assay: Inhibition of human PARP10 catalytic domain expressed in bacterial expression system assessed as reduction in enzyme mediated autoPARylation at 100 uM using NAD+ as substrate measured after 2 hrs by immunoblot analysis; how it was run: as §1
T4 sequence (whole entry): T2 sequence (Q53GL7 whole entry)

[8] = test system: HAP1; assay: Inhibition of PARP in human HAP1 cell lysates assessed as reduction in protein ADP-ribosylation at 100 uM using NAD+ as substrate measured after 2 hrs by immunoblot analysis; format: subcellular; how it was run: as §3

inhibition [1]	inhibition [2]	IC50 [3] [µM]	inhibition [4]	inhibition [5]	IC50 [6] [µM]	inhibition [7]	inhibition [8]	Compound
Active	inactive	39.4	Active	Active	50.1	Active	Active	CC(=O)c1cc(COc2ccccc2C(N)=O)ccc1F
	inactive							CC(=O)c1cccc(C(=O)Nc2ccccc2C(N)=O)c1
	inactive							CC(=O)c1cccc(CNc2ccccc2C(N)=O)c1
Active	inactive	15.3	Active	Active	102	Active	Active	CC(=O)c1cccc(COc2ccccc2C(N)=O)c1
				Active				CC(=O)c1cccc([C@@H](C)Oc2ccccc2C(N)=O)c1
Active	inactive	36.9	Active	Active	51.5	Active	Active	CC(=O)c1cccc(CCOc2ccc(F)cc2C(N)=O)c1
				Active				CC(=O)c1cccc(CCCOc2ccccc2C(N)=O)c1
			Active				Active	O=C(c1cc(Cc2n[nH]c(=O)c3ccccc23)ccc1F)N1CCN(C(=O)C2CC2)CC1
				Active				CC(=O)c1cccc([C@H](C)Oc2ccccc2C(N)=O)c1
Active	inactive	48.3	Active	Active	59.7	Active	Active	CC(=O)c1cccc(CCOc2ccccc2C(N)=O)c1
